This note sets out measurements from ChEMBL document CHEMBL1143874, “Diazen-1-ium-1,2-diolated and nitrooxyethyl nitric oxide donor ester prodrugs of anti-inflammatory (E)-2-(aryl)-3-(4-methanesulfonylphenyl)acrylic acids: synthesis, cyclooxygenase inhibition, and nitric oxide release studies” (Bioorg Med Chem, 2008).

A short description of data set [1]: Nitric oxide release in PBS at pH 7.4 in 37 degC after 1.5 hrs. In kind it is functional. On the set-up: concentration or dose not given beside the values. In a few lines:
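Test compound at 1.0 · 10^-2 mM in phosphate buffer pH 7.4, incubated 37 °C for 1.5 h. Nitrite was quantified by Griess reaction. % NO released is relative to a theoretical maximum of 2 mol NO/mol for diazeniumdiolates, 1 mol/mol for nitrooxyethyl esters and 3 mol/mol for glycerol trinitrate. Mean of 3 measurements.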

Another data set deals with Serum. Put plainly: Nitric oxide in rat serum at pH 7.4 in 37 degC after 1.5 hrs. Format: ADME, cell-free. As to conditions: pH 7.4, 1.5 h. On the set-up: concentration or dose not given beside the values. In a few lines: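 Test compound at 1.0 · 10^-2 mM in phosphate buffer pH 7.4 with 90 µL rat serum added, incubated 37 °C for 1.5 h. Nitrite measured by Griess reaction. % NO released is relative to a theoretical maximum of 2 mol NO/mol for diazeniumdiolates and 1 mol/mol for nitrooxyethyl esters. Mean of 3 measurements.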

Data set [2] deals with T1, Prostaglandin G/H synthase 1 (Ovis aries, UniProt P05979).
T1 sequence (P05979 whole entry): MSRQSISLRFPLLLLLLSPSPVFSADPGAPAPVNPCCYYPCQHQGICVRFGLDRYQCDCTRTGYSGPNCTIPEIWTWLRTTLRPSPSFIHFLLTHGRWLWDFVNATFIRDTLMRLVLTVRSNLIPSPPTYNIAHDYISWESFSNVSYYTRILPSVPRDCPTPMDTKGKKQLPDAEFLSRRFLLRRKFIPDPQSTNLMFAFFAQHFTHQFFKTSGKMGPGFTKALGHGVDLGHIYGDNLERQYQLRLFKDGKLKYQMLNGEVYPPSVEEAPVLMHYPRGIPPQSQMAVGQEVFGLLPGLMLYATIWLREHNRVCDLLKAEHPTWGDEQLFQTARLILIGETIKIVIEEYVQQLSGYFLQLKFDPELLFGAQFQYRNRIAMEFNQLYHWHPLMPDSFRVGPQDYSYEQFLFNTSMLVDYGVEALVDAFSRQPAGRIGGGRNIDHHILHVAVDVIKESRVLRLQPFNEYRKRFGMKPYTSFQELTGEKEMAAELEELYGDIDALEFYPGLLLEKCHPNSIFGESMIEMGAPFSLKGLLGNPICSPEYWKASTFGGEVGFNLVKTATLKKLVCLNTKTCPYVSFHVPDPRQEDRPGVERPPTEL
Put plainly: Inhibition of ovine COX1 by enzyme immunoassay.

A short description of data set [3]: Nitric oxide release in PBS in presence of 5 mM L-cysteine at pH 7.4 in 37 degC after 1.5 hrs. Format: functional. In a few lines: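 Phosphate buffer pH 7.4 containing 5.0 mM L-cysteine, with test compound at 1.0 · 10^-2 mM, kept at 37 °C for 1.5 h. Nitrite was determined by Griess reaction. % NO released is relative to a theoretical maximum of 1 mol NO/mol for nitrooxyethyl esters. Mean of 3 measurements.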

Another data set is filed under the species Ovis aries. Put plainly: Selectivity index, ratio of IC50 for ovine COX1 to IC50 for ovine COX2. In a few lines:
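Ovine COX-1 and COX-2 IC50s were measured by enzyme immunoassay kit. Deviation from the mean was <10%. The index is COX-1 IC50/COX-2 IC50.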

Each structure is given as a SMILES string.

`CN(CCO)/[N+]([O-])=N/[O-].[Na+]`: the Activity in data set [1] was found to be 84.9%; in the data set on Serum, 85%.

For `CC(=O)OCO/N=[N+](\[O-])N(C)CCOC(=O)/C(=C/c1ccc(S(C)(=O)=O)cc1)c1ccc(Br)cc1`, the figures for the Activity (in data set [1]; with Serum) were 3.5% and 76.2%, respectively.

The term IC50 denotes the concentration at which inhibition is half-maximal. The compound `CS(=O)(=O)c1ccc(/C=C(/C(=O)OCCO[N+](=O)[O-])c2ccc(Br)cc2)cc1` had an IC50 in data set [2] of 370 nM. The Activity in data set [1] is 1%; in data set [3] it was 10.1%.

On to `CS(=O)(=O)c1ccc(/C=C(/C(=O)O)c2ccccc2)cc1`, for which inhibition in data set [2] was half-maximal at 1500 nM (IC50). Besides, the Ratio IC50 in the data set listed under Ovis aries worked out at 0.5.

`CS(=O)(=O)c1ccc(/C=C(/C(=O)OCCO[N+](=O)[O-])c2ccccc2)cc1`: in data set [2], the midpoint of inhibition, the IC50, lay at 6200 nM. Moreover, the Activity was 3% in data set [1] and 8.5% in data set [3].

With `O=[N+]([O-])OCC(CO[N+](=O)[O-])O[N+](=O)[O-]`, the results for the Activity in data set [1] and in data set [3] were 2.8% and 10.1%, respectively.

`CS(=O)(=O)c1ccc(/C=C(/C(=O)OCCO[N+](=O)[O-])c2ccc(F)cc2)cc1` displayed an IC50 in data set [2] of 1600 nM. The values for the Activity in data set [1] and in data set [3] were 3.3% and 7.6%, respectively.

As for `CS(=O)(=O)c1ccc(/C=C(/C(=O)O)c2ccc(Br)cc2)cc1`, the IC50 in data set [2] was 880 nM.

Take `CC(=O)OCO/N=[N+](\[O-])N(C)CCOC(=O)/C(=C/c1ccc(S(C)(=O)=O)cc1)c1ccccc1`: the Activity in data set [1] came to 4.8%; in the data set with Serum it was 83%.

`CC(=O)OCO/N=[N+](\[O-])N(C)CCOC(=O)/C(=C/c1ccc(S(C)(=O)=O)cc1)c1ccc(F)cc1`: the Activity is 3.6% in data set [1] and 82.1% in the data set on Serum.

Regarding `CS(=O)(=O)c1ccc(/C=C(/C(=O)O)c2ccc(F)cc2)cc1`, in data set [2], it took 400 nM to reach half-maximal inhibition (IC50).

The compound `COc1ccc(/C(=C\c2ccc(S(C)(=O)=O)cc2)C(=O)O)cc1` showed an IC50 in data set [2] of 31600 nM.

`COc1ccc(/C(=C\c2ccc(S(C)(=O)=O)cc2)C(=O)OCCO[N+](=O)[O-])cc1` displayed an IC50 in data set [2] of 1100 nM. Moreover, the Activity in data set [1] was 1.4%; in data set [3], 9.2%.

With `COc1ccc(/C(=C\c2ccc(S(C)(=O)=O)cc2)C(=O)OCCN(C)/[N+]([O-])=N/OCOC(C)=O)cc1`, the Activity in data set [1] was found to be 3.9%; in the data set on Serum it was 77.6%.
